Counter-ions that a name gives are not always drawn. Starred links: 1 amine or outer side, 2 acyl side, 3 side chain; linkers in the order of their positions; H or OH if unused. Non-standard residues stand in square brackets, D forms with d. Residues, ends and D or L forms follow the SMILES beside them. Groups on a side chain read outwards from the residue. *: point of attachment. Met(O) = CS(=O)CC[C@H](N)C(=O)O; Isobutyryl = CC(C)C(=O)*; Cbz = O=C(OCc1ccccc1)*; Dap = NC[C@H](N)C(=O)O; Boc = CC(C)(C)OC(=O)*; CO = O=C([*:1])[*:2]; Propionyl = CCC(=O)*; Tfa = O=C(C(F)(F)F)*; Bz = O=C(c1ccccc1)*; Ms = CS(=O)(=O)*; Moc = COC(=O)*; For = O=C*
Experiments:
Human rhinovirus sp. = test: Effective concentration in HRV-14 infected H1- HeLa cells by protection assay.; assay type: functional, organism-based
Method in brief: (§1)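 Cell protection assay in H1-HeLa cells infected with the named HRV serotype, using virus stocks propagated in H1-HeLa cells. Values reported are the 50% effective concentration (EC50), the 50% toxic concentration (TC50) and the therapeutic index (TI).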

[1] = target: T1, Human rhinovirus A protease (Human rhinovirus sp., UniProt Q4U254); test: Binding affinity against HRV-14 3C protease.
T1 sequence (Q4U254 whole entry): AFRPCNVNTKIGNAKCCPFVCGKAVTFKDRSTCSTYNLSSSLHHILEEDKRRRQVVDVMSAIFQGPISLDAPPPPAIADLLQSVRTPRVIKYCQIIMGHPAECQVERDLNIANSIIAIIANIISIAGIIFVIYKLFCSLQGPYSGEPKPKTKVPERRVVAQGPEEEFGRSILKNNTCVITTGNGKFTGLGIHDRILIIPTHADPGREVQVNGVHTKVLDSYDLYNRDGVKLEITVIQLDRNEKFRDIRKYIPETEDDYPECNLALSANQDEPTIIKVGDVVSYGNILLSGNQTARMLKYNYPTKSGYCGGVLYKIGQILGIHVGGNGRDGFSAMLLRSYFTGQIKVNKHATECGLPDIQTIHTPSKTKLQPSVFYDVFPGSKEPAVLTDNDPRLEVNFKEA
Method in brief: (§2)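 Recombinant 3C protease of the named HRV serotype, expressed and purified. Ki was determined by a continuous fluorescence resonance energy transfer cleavage assay, with 5 mM dithiothreitol included in the assay. Reported standard deviation ±10%.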

[2] = Toxic concentration on HRV-14 infected H1- HeLa cells by protection assay.; assay type: toxicity, cell-based; details: human, H1-HeLa cells infected with HRV-14; read-out: TC50 (the source's name); method in brief: as §1
[3] = Therapeutic Index against HRV-14 virus infection; assay type: organism-based; details: rhinovirus b14, H1-HeLa cells; read-out: TI; method in brief: as §1
HeLa [4] = test: Effective concentration was measured on HRV-16 infected H1- HeLa cells by protection assay.; assay type: functional, cell-based; details: Homo sapiens; method in brief: as §1
HeLa [5] = test: Effective concentration was measured on HRV-2 infected H1- HeLa cells by protection assay.; assay type: functional, cell-based; details: Homo sapiens; method in brief: as §1
HeLa [6] = test: Effective concentration was measured on HRV-89 infected H1- HeLa cells by protection assay.; assay type: functional, cell-based; details: Homo sapiens; method in brief: as §1
[7] = target: T1, Human rhinovirus A protease; test: Binding affinity was measured against HRV-16 3C protease; method in brief: as §2
[8] = target: T1, Human rhinovirus A protease; test: Binding affinity was measured against HRV-2 3C protease; method in brief: as §2
[9] = target: T1, Human rhinovirus A protease; test: Binding affinity was measured against HRV-89 3C protease; method in brief: as §2
[10] = Toxic concentration was measured on HRV-16 infected H1- HeLa cells by protection assay.; assay type: ADME, cell-based; details: human, H1-HeLa cells infected with HRV-16; read-out: TC50 (the source's name); method in brief: as §1
[11] = Toxic concentration was measured on HRV-2 infected H1- HeLa cells by protection assay.; assay type: ADME, cell-based; details: human, H1-HeLa cells infected with HRV-2; read-out: TC50 (the source's name); method in brief: as §1
[12] = Toxic concentration was measured on HRV-89 infected H1- HeLa cells by protection assay.; assay type: ADME, cell-based; details: human, H1-HeLa cells infected with HRV-89; read-out: TC50 (the source's name); method in brief: as §1

SMILES | EC50 (Human rhinovirus sp.) [nM] | Ki [1] [nM] | CC50 [2] [nM] | selectivity ratio [3] | other results
CC(C)C[C@H](NC(=O)OCc1ccccc1)C(=O)N[C@@H](Cc1ccccc1)C(=O)N[C@H](C=O)CNC(=O)OC(C)(C)C (Cbz-Leu-Phe-[Dap](Boc)-aldehyde) | 2000 | 66 | 56200 | 28 | –
CC(C)C[C@H](NC(=O)OCc1ccccc1)C(=O)N[C@@H](Cc1ccccc1)C(=O)N[C@H](C=O)CN1CCCC1=O | 4000 | 52 | > 100000 | > 25 | –
CC(C)C[C@H](NC(=O)OCc1ccccc1)C(=O)N[C@@H](Cc1ccccc1)C(=O)N[C@H](C=O)CNC=O (Cbz-Leu-Phe-[Dap](For)-aldehyde) | 1600 | 73 | 206000 | 129 | –
CC(C)C[C@H](NC(=O)OCc1ccccc1)C(=O)N[C@@H](Cc1ccccc1)C(=O)N[C@H](C=O)CNC(=O)c1ccno1 | 1500 | 5 | 59500 | 40 | –
CC(C)C[C@H](NC(=O)OCc1ccccc1)C(=O)N[C@@H](Cc1ccccc1)C(=O)N[C@H](C=O)CNC(=O)N(C)C (Cbz-Leu-Phe-[Dap]([CO-NMe2])-aldehyde) | 2100 | 10 | 99000 | 47 | –
CCC(=O)NC[C@@H](C=O)NC(=O)[C@H](Cc1ccccc1)NC(=O)[C@H](CC(C)C)NC(=O)OCc1ccccc1 (Cbz-Leu-Phe-[Dap](Propionyl)-aldehyde) | 1300 | 7 | > 100000 | > 77 | –
CC(C)C[C@H](NC(=O)OCc1ccccc1)C(=O)N[C@@H](Cc1ccccc1)C(=O)N[C@H](C=O)CCC(N)=O (Cbz-Leu-Phe-Gln-aldehyde) | 66000 | 3600 | 398000 | 6 | –
CC(C)C[C@H](NC(=O)OCc1ccccc1)C(=O)N[C@@H](Cc1ccccc1)C(=O)N[C@H](C=O)CNC(=O)C(F)(F)F (Cbz-Leu-Phe-[Dap](Tfa)-aldehyde) | 1800 | 146 | 25000 | 14 | –
CC(=O)N(C)C[C@@H](C=O)NC(=O)[C@H](Cc1ccccc1)NC(=O)[C@H](CC(C)C)NC(=O)OCc1ccccc1 | 5200 | 469 | 100000 | 19 | –
CC(C)C[C@H](NC(=O)OCc1ccccc1)C(=O)N[C@@H](Cc1ccccc1)C(=O)N[C@H](C=O)CCC(=O)N(C)C (Cbz-Leu-Phe-Glu(NMe2)-aldehyde) | 1300 | 5 | 63000 | 48 | –
CC(C)C[C@H](NC(=O)OCc1ccccc1)C(=O)N[C@@H](Cc1ccccc1)C(=O)N[C@H](C=O)CNC(=O)C(C)C (Cbz-Leu-Phe-[Dap](Isobutyryl)-aldehyde) | 4000 | 18 | 18000 | 5 | –
CC(=O)NC[C@@H](C=O)NC(=O)[C@H](Cc1ccccc1)NC(=O)[C@H](CC(C)C)NC(=O)OCc1ccccc1 (Cbz-Leu-Phe-[Dap](Ac)-aldehyde) | 2400 | 6 | 316000 | 132 | EC50 (HeLa [4]): 2100 nM; EC50 (HeLa [5]): 3100 nM; EC50 (HeLa [6]): 2200 nM; Ki [7]: 69 nM; Ki [8]: 160 nM; Ki [9]: 36 nM; CC50 [10]: > 100000 nM; CC50 [11]: > 100000 nM; CC50 [12]: > 100000 nM
CC(C)C[C@H](NC(=O)OCc1ccccc1)C(=O)N[C@@H](Cc1ccccc1)C(=O)N[C@H](C=O)CCC#N | 8000 | 190 | 31000 | 4 | –
CC(C)C[C@H](NC(=O)OCc1ccccc1)C(=O)N[C@@H](Cc1ccccc1)C(=O)N[C@H](C=O)CNS(C)(=O)=O (Cbz-Leu-Phe-[Dap](Ms)-aldehyde) | 20000 | 640 | 63000 | 3 | –
CC(C)C[C@H](NC(=O)OCc1ccccc1)C(=O)N[C@@H](Cc1ccccc1)C(=O)N[C@H](C=O)CC[S+](C)[O-] (stereo partly drawn) (Cbz-Leu-Phe-[Met(O)]-aldehyde) | 4500 | 5 | > 100000 | > 22 | –
COC(=O)NC[C@@H](C=O)NC(=O)[C@H](Cc1ccccc1)NC(=O)[C@H](CC(C)C)NC(=O)OCc1ccccc1 (Cbz-Leu-Phe-[Dap](Moc)-aldehyde) | 5000 | 132 | 56200 | 11 | –
CC(C)C[C@H](NC(=O)OCc1ccccc1)C(=O)N[C@@H](Cc1ccccc1)C(=O)N[C@H](C=O)CCC(=O)NC(c1ccccc1)(c1ccccc1)c1ccccc1 | > 15800 | 40 | 15800 | – | –
CC(C)C[C@H](NC(=O)OCc1ccccc1)C(=O)N[C@@H](Cc1ccccc1)C(=O)N[C@H](C=O)CNC(=O)c1ccccc1 (Cbz-Leu-Phe-[Dap](Bz)-aldehyde) | 1000 | 12 | 51200 | 51 | –

Reference: ChEMBL document CHEMBL1131035, “Tripeptide aldehyde inhibitors of human rhinovirus 3C protease: design, synthesis, biological evaluation, and cocrystal structure solution of P1 glutamine isosteric replacements” (J Med Chem, 1998)
